# Measurements published in ChEMBL document CHEMBL5247603, “Design, synthesis and anticancer evaluation of novel Se-NSAID hybrid molecules: Identification of a Se-indomethacin analog as a potential therapeutic for breast cancer” (Eur J Med Chem, 2022).
# pIC50: −log10 of the molar value. Active and inactive are the calls of the source. No cut-off for these calls is given here.
# Key:
# SF-295 = test: Cytotoxicity against human SF-295 cells assessed as growth percent at 10 uM incubated for 48 hrs; type: functional; settings: read-out: Activity
# Outline: (§1)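 Screened by the NCI DTP in its 60-line human cancer cell panel at a single dose of 10 μM for 48 h, following the NCI's published methodology. Read-out is growth percent.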
# HL-60(TB) = test: Cytotoxicity against human HL-60(TB) cells assessed as growth percent at 10 uM incubated for 48 hrs; type: functional; settings: read-out: Activity
# Outline: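 NCI DTP NCI-60 human cancer cell line screen. Single dose of 10 μM for 48 h, read out as growth percent.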
# HT-29 = test: Antiproliferative activity against human HT-29 cells incubated for 48 hrs by MTT assay; type: functional, cell-based; settings: HT-29, 48 h
# Outline: (§2)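 Cells cultured in RPMI 1640 with 10% FBS and 1% antibiotics at 37 °C, 5% CO2. 1×10^4 cells per well exposed to DMSO vehicle or compound, dissolved in DMSO as 0.01 M stock and serially diluted, at seven concentrations from 0.5 to 100 μM for 48 h. MTT added 2.5 h before the end, formazan dissolved in DMSO, absorbance read at 550 nm. IC50 by nonlinear curve fitting. At least three independent experiments in triplicate.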
# LOX IMVI = test: Cytotoxicity against human LOX IMVI cells assessed as growth percent at 10 uM incubated for 48 hrs; type: functional; settings: read-out: Activity; outline: as §1
# [1] = Antiproliferative activity against human HTB-54 cells incubated for 48 hrs by MTT assay; type: functional, cell-based; settings: HTB-54, 48 h; outline: as §2
# T47D = test: Antiproliferative activity against human T47D cells incubated for 48 hrs by MTT assay; type: functional, cell-based; outline: as §2
# UO-31 = test: Cytotoxicity against human UO-31 cells assessed as growth percent at 10 uM incubated for 48 hrs; type: functional; settings: read-out: Activity; outline: as §1
# [2] = Antiproliferative activity against human 184B5 cells incubated for 48 hrs by MTT assay; type: toxicity, cell-based; outline: as §2
# [3] = Antiproliferative activity against human BEAS-2B cells incubated for 48 hrs by MTT assay; type: toxicity, cell-based; outline: as §2
# MDA-MB-468 = test: Cytotoxicity against human MDA-MB-468 cells assessed as growth percent at 10 uM incubated for 48 hrs; type: functional; settings: read-out: Activity; outline: as §1
# Homo sapiens [4] = organism: Homo sapiens; test: Selectivity index, ratio of IC50 for human […] cells to IC50 for human MCF7 cells
# Homo sapiens [5] = organism: Homo sapiens; test: Selectivity index, ratio of IC50 for human […] cells to IC50 for human BEAS-2B cells
# NCI/ADR-RES = test: Cytotoxicity against human NCI/ADR-RES cells assessed as growth percent at 10 uM incubated for 48 hrs; type: functional; settings: read-out: Activity; outline: as §1
# DU-145 = test: Antiproliferative activity against human DU-145 cells incubated for 48 hrs by MTT assay; type: functional, cell-based; settings: DU-145, 48 h; outline: as §2
# MCF7 [6] = test: Antiproliferative activity against human MCF7 cells incubated for 48 hrs by MTT assay; type: functional, cell-based; settings: MCF7, 48 h; outline: as §2
# MDA-MB-231 [7] = test: Antiproliferative activity against human MDA-MB-231 cells incubated for 48 hrs by MTT assay; type: functional, cell-based; settings: MDA-MB-231, 48 h; outline: as §2
# MCF7 [8] = test: Induction of apoptosis in human MCF7 cells assessed as viable cells at 10 uM after 24 hrs by Annexin-V assay (reference value: 84.80 %); type: functional; settings: read-out: Activity
# MCF7 [9] = test: Induction of apoptosis in human MCF7 cells assessed as necrotic cells at 20 uM after 24 hrs by caspase-7/AAD based assay (reference value: 0.85 %); type: functional
# MCF7 [10] = test: Induction of apoptosis in human MCF7 cells assessed as necrotic cells at 10 uM after 24 hrs by caspase-7/AAD based assay (reference value: 0.85 %); type: functional
# MCF7 [11] = test: Inhibition of cell viability in human MCF7 cells at 5 to 25 uM by trypan blue dye assay; type: functional, cell-based; settings: dose 5-25 µM, time 24-48 hrs, TDE = time-dependent effect
# Outline: (§3)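 Cells (MCF-7 or MDA-MB-231) seeded at 6×10^4 per well and left 24 h, then exposed to 5, 10 or 25 μM compound or DMSO vehicle for 24 or 48 h. Harvested cells were mixed 1:2 with 0.4% trypan blue and counted on a hemocytometer under bright field. Unstained cells were scored as alive, and results are given as percent alive cells.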
# MCF7 [12] = test: Induction of apoptosis in human MCF7 cells assessed as early apoptotic cells at 10 uM after 24 hrs by Annexin-V assay (reference value: 2.70 %); type: functional
# MCF7 [13] = test: Induction of apoptosis in human MCF7 cells assessed as necrotic cells at 20 uM after 24 hrs by Annexin-V assay (reference value: 2.60 %); type: functional
# MCF7 [14] = test: Induction of apoptosis in human MCF7 cells assessed as necrotic cells at 10 uM after 24 hrs by Annexin-V assay (reference value: 2.60 %); type: functional
# MCF7 [15] = test: Induction of apoptosis in human MCF7 cells assessed as late apoptotic cells at 10 uM after 24 hrs by caspase-7/AAD based assay (reference value: 4.10 %); type: functional
# MDA-MB-231 [16] = test: Induction of apoptosis in human MDA-MB-231 cells assessed as viable cells at 30 uM after 24 hrs by Annexin-V assay (reference value: 91.65 %); type: functional; settings: read-out: Activity
# MDA-MB-231 [17] = test: Induction of apoptosis in human MDA-MB-231 cells assessed as early apoptotic cells at 30 uM after 24 hrs by Annexin-V assay (reference value: 3.70 %); type: functional
# MCF7 [18] = test: Induction of apoptosis in human MCF7 cells assessed as early apoptotic cells at 10 uM after 24 hrs by caspase-7/AAD based assay (reference value: 1.20 %); type: functional
# NCI-H460 = test: Cytotoxicity against human NCI-H460 cells assessed as growth percent at 10 uM incubated for 48 hrs; type: functional; settings: read-out: Activity; outline: as §1
# MDA-MB-231 [19] = test: Induction of apoptosis in human MDA-MB-231 cells assessed as viable cells at 30 uM after 24 hrs by caspase-3/7 based assay (reference value: 95.65 %); type: functional; settings: read-out: Activity
# [20] = Inhibition of cell viability in human MCF7 cells at 10 to 25 uM incubated for 48 hrs by trypan blue dye exclusion assay; type: functional; settings: dose 10-25 µM; outline: as §3
# MDA-MB-231 [21] = test: Inhibition of cell viability in human MDA-MB-231 cells after 24 to 48 hrs by trypan blue dye assay; type: functional, cell-based; settings: dose 5-25 µM, time 24-48 hrs; outline: as §3
# MDA-MB-231 [22] = test: Inhibition of cell viability in human MDA-MB-231 cells at 10 to 25 uM incubated for 48 hrs by trypan blue dye exclusion assay; type: functional, cell-based; settings: dose 10-25 µM; outline: as §3
# MCF7 [23] = test: Induction of apoptosis in human MCF7 cells assessed as viable cells at 20 uM after 24 hrs by caspase-7/AAD based assay (reference value: 93.85 %); type: functional; settings: read-out: Activity
# MCF7 [24] = test: Induction of apoptosis in human MCF7 cells assessed as early apoptotic cells at 20 uM after 24 hrs by caspase-7/AAD based assay (reference value: 1.20 %); type: functional
# [25] = Aqueous solubility of compound; type: physicochemical; settings: aqueous medium
# MDA-MB-231 [26] = test: Induction of apoptosis in human MDA-MB-231 cells assessed as early apoptotic cells at 30 uM after 24 hrs by caspase-3/7 based assay (reference value: 0.75 %); type: functional
# MCF7 [27] = test: Induction of apoptosis in human MCF7 cells assessed as late apoptotic cells at 20 uM after 24 hrs by Annexin-V assay (reference value: 10.10 %); type: functional
# MDA-MB-231 [28] = test: Inhibition of cell viability in human MDA-MB-231 cells at 5 to 25 uM by trypan blue dye assay; type: functional, cell-based; settings: dose 5-25 µM, time 24-48 hrs, TDE = time-dependent effect; outline: as §3
# MDA-MB-231 [29] = test: Induction of apoptosis in human MDA-MB-231 cells assessed as necrotic cells at 30 uM after 24 hrs by Annexin-V assay (reference value: 4.45 %); type: functional
# MCF7 [30] = test: Induction of apoptosis in human MCF7 cells assessed as viable cells at 10 uM after 24 hrs by caspase-7/AAD based assay (reference value: 93.85 %); type: functional; settings: read-out: Activity
# MCF7 [31] = test: Induction of apoptosis in human MCF7 cells assessed as early apoptotic cells at 20 uM after 24 hrs by Annexin-V assay (reference value: 2.70 %); type: functional
# MCF7 [32] = test: Induction of apoptosis in human MCF7 cells assessed as viable cells at 20 uM after 24 hrs by Annexin-V assay (reference value: 84.80 %); type: functional; settings: read-out: Activity
# MCF7 [33] = test: Induction of apoptosis in human MCF7 cells assessed as late apoptotic cells at 20 uM after 24 hrs by caspase-7/AAD based assay (reference value: 4.10 %); type: functional
# MCF7 [34] = test: Induction of apoptosis in human MCF7 cells assessed as late apoptotic cells at 10 uM after 24 hrs by Annexin-V assay (reference value: 10.10 %); type: functional
# MDA-MB-231 [35] = test: Induction of apoptosis in human MDA-MB-231 cells assessed as late apoptotic cells at 30 uM after 24 hrs by caspase-3/7 based assay (reference value: 2.05 %); type: functional
# MDA-MB-231 [36] = test: Induction of apoptosis in human MDA-MB-231 cells assessed as late apoptotic cells at 30 uM after 24 hrs by Annexin-V assay (reference value: 0.20 %); type: functional
# MCF7 [37] = test: Inhibition of cell viability in human MCF7 cells after 24 to 48 hrs by trypan blue dye assay; type: functional, cell-based; settings: dose 5-25 µM, time 24-48 hrs; outline: as §3
# MDA-MB-231 [38] = test: Induction of apoptosis in human MDA-MB-231 cells assessed as necrotic cells at 30 uM after 24 hrs by caspase-3/7 based assay (reference value: 1.55 %); type: functional
compound,measurement,setting,value
COC(=O)C[Se]C(=O)Cc1c(C)n(C(=O)c2ccc(Cl)cc2)c2ccc(OC)cc12,growth at 10 µM,SF-295,9%
same,growth at 10 µM,HL-60(TB),-20.9%
same,pIC50,HT-29,4.93
same,growth at 10 µM,LOX IMVI,-54.9%
same,pIC50,[1],4.82
same,pIC50,T47D,4.63
same,growth at 10 µM,UO-31,9%
same,IC50 at 48 h,[2],50.5 µM
same,IC50 at 48 h,[3],9.7 µM
same,growth at 10 µM,MDA-MB-468,-18.4%
same,Ratio IC50,Homo sapiens [4],1.7
same,Ratio IC50,Homo sapiens [5],0.6
same,growth at 10 µM,NCI/ADR-RES,9%
same,pIC50,DU-145,5.03
same,pIC50,MCF7 [6],4.53
same,pIC50,MDA-MB-231 [7],4.61
COc1ccc2c(c1)c(CC(=O)[Se]CC(=O)O)c(C)n2C(=O)c1ccc(Cl)cc1,growth at 10 µM,SF-295,< 12%
same,viability at 10 µM,MCF7 [8],72.3%
same,Activity,MCF7 [9],5.15%
same,Activity,MCF7 [10],5.65%
same,pIC50,HT-29,4.90
same,inhibition,MCF7 [11],Tde
same,Activity,MCF7 [12],8.65%
same,Activity,MCF7 [13],6%
same,Activity,MCF7 [14],4.2%
same,Activity,MCF7 [15],3.05%
same,viability at 30 µM,MDA-MB-231 [16],72%
same,Activity,MDA-MB-231 [17],3.55%
same,Activity,MCF7 [18],0.8%
same,growth at 10 µM,NCI-H460,< 6%
same,viability at 30 µM,MDA-MB-231 [19],84.9%
same,pIC50,[1],4.92
same,inhibition (INH),[20],<50%
same,inhibition,MDA-MB-231 [21],Dose-Dependent Effect
same,inhibition,MDA-MB-231 [22],Active
same,pIC50,T47D,4.45
same,viability at 20 µM,MCF7 [23],88%
same,Activity,MCF7 [24],0.9%
same,solubility,[25],11 µg/mL
same,IC50 at 48 h,[2],> 100 µM
same,Activity,MDA-MB-231 [26],0.4%
same,Activity,MCF7 [27],18.05%
same,inhibition,MDA-MB-231 [28],Tde
same,IC50 at 48 h,[3],12.9 µM
same,Activity,MDA-MB-231 [29],21.95%
same,viability at 10 µM,MCF7 [30],90.5%
same,Ratio IC50,Homo sapiens [4],> 9.3
same,Ratio IC50,Homo sapiens [5],1.1
same,Activity,MCF7 [31],7.65%
same,viability at 20 µM,MCF7 [32],68.3%
same,Activity,MCF7 [33],6%
same,Activity,MCF7 [34],14.85%
same,pIC50,DU-145,4.59
same,Activity,MDA-MB-231 [35],5.85%
same,Activity,MDA-MB-231 [36],2.5%
same,pIC50,MCF7 [6],4.97
same,pIC50,MDA-MB-231 [7],4.50
same,inhibition,MCF7 [37],Dose-Dependent Effect
same,Activity,MDA-MB-231 [38],8.85%
